Measured values taken from ChEMBL document CHEMBL4715736, “Identification of anticancer agents based on the thieno[2,3-b]pyridine and 1H-pyrazole molecular scaffolds” (2016).

What was measured:
Type in all cases: functional
Settings in all cases: read-out: Activity
COLO 205 = test: Growth inhibition of human COLO 205 cells assessed as cell growth at 10 uM incubated for 48 hrs by sulforhodamine B assay relative to control
Method in brief: (§1)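 NCI Developmental Therapeutics Program NCI60 panel. Compounds that were active in the 10 µM one-dose screen went on to dose–response testing. Growth at each concentration is expressed relative to untreated control (100%). GI50 (concentration giving 50% of maximal inhibition of proliferation) and TGI (concentration giving total growth inhibition) were derived from the curves.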

U-251 = test: Growth inhibition of human U-251 cells assessed as cell growth at 10 uM incubated for 48 hrs by sulforhodamine B assay relative to control
Method in brief: (§2)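 Run by the NCI Developmental Therapeutics Program as part of its 60-line human tumour panel. Each compound tested at a single 10 µM dose. Growth expressed as % relative to untreated control cells (100%).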

UACC-62 = test: Growth inhibition of human UACC-62 cells assessed as cell growth at 10 uM incubated for 48 hrs by sulforhodamine B assay relative to control; method in brief: as §2
KM12 = test: Growth inhibition of human KM12 cells assessed as cell growth at 10 uM incubated for 48 hrs by sulforhodamine B assay relative to control
Method in brief: (§3)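 Submitted to the NCI Developmental Therapeutics Program for the NCI60 human tumour cell line panel. First screen at a single 10 µM concentration. Read-out is growth relative to untreated control cells set at 100%.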

M14 = test: Growth inhibition of human M14 cells assessed as cell growth at 10 uM incubated for 48 hrs by sulforhodamine B assay relative to control; method in brief: as §3
HCT-116 = test: Growth inhibition of human HCT-116 cells assessed as cell growth at 10 uM incubated for 48 hrs by sulforhodamine B assay relative to control; method in brief: as §3
SF-295 = test: Growth inhibition of human SF-295 cells assessed as cell growth at 10 uM incubated for 48 hrs by sulforhodamine B assay relative to control; method in brief: as §2
IGROV-1 = test: Growth inhibition of human IGROV-1 cells assessed as cell growth at 10 uM incubated for 48 hrs by sulforhodamine B assay relative to control; method in brief: as §3
CCRF-CEM = test: Growth inhibition of human CCRF-CEM cells assessed as cell growth at 10 uM incubated for 48 hrs by sulforhodamine B assay relative to control; method in brief: as §1
HCC 2998 = test: Growth inhibition of human HCC 2998 cells assessed as cell growth at 10 uM incubated for 48 hrs by sulforhodamine B assay relative to control; method in brief: as §1
MDA-MB-468 = test: Growth inhibition of human MDA-MB-468 cells assessed as cell growth at 10 uM incubated for 48 hrs by sulforhodamine B assay relative to control; method in brief: as §3
UACC-257 = test: Growth inhibition of human UACC-257 cells assessed as cell growth at 10 uM incubated for 48 hrs by sulforhodamine B assay relative to control; method in brief: as §2
ACHN = test: Growth inhibition of human ACHN cells assessed as cell growth at 10 uM incubated for 48 hrs by sulforhodamine B assay relative to control
Method in brief: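 NCI Developmental Therapeutics Program NCI60 human tumour cell line panel, one-dose primary screen with every compound at 10 µM. Growth is expressed as % of untreated control cells (100%).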

OVCAR-4 = test: Growth inhibition of human OVCAR-4 cells assessed as cell growth at 10 uM incubated for 48 hrs by sulforhodamine B assay relative to control; method in brief: as §2
SK-MEL-28 = test: Growth inhibition of human SK-MEL-28 cells assessed as cell growth at 10 uM incubated for 48 hrs by sulforhodamine B assay relative to control; method in brief: as §2
OVCAR-3 = test: Growth inhibition of human OVCAR-3 cells assessed as cell growth at 10 uM incubated for 48 hrs by sulforhodamine B assay relative to control; method in brief: as §2
SK-MEL-5 = test: Growth inhibition of human SK-MEL-5 cells assessed as cell growth at 10 uM incubated for 48 hrs by sulforhodamine B assay relative to control; method in brief: as §2
SF-539 = test: Growth inhibition of human SF-539 cells assessed as cell growth at 10 uM incubated for 48 hrs by sulforhodamine B assay relative to control; method in brief: as §2
OVCAR-5 = test: Growth inhibition of human OVCAR-5 cells assessed as cell growth at 10 uM incubated for 48 hrs by sulforhodamine B assay relative to control; method in brief: as §2
LOX IMVI = test: Growth inhibition of human LOX IMVI cells assessed as cell growth at 10 uM incubated for 48 hrs by sulforhodamine B assay relative to control; method in brief: as §3
Malme-3M = test: Growth inhibition of human Malme-3M cells assessed as cell growth at 10 uM incubated for 48 hrs by sulforhodamine B assay relative to control; method in brief: as §3
SNB-19 = test: Growth inhibition of human SNB-19 cells assessed as cell growth at 10 uM incubated for 48 hrs by sulforhodamine B assay relative to control; method in brief: as §2
DU-145 = test: Growth inhibition of human DU-145 cells assessed as cell growth at 10 uM incubated for 48 hrs by sulforhodamine B assay relative to control; method in brief: as §1
HOP-92 = test: Growth inhibition of human HOP-92 cells assessed as cell growth at 10 uM incubated for 48 hrs by sulforhodamine B assay relative to control; method in brief: as §3
NCI-H460 = test: Growth inhibition of human NCI-H460 cells assessed as cell growth at 10 uM incubated for 48 hrs by sulforhodamine B assay relative to control; method in brief: as §3
MCF7 = test: Growth inhibition of human MCF7 cells assessed as cell growth at 10 uM incubated for 48 hrs by sulforhodamine B assay relative to control; method in brief: as §3
NCI-H23 = test: Growth inhibition of human NCI-H23 cells assessed as cell growth at 10 uM incubated for 48 hrs by sulforhodamine B assay relative to control; method in brief: as §3
HOP-62 = test: Growth inhibition of human HOP-62 cells assessed as cell growth at 10 uM incubated for 48 hrs by sulforhodamine B assay relative to control; method in brief: as §3
RPMI-8226 = test: Growth inhibition of human RPMI-8226 cells assessed as cell growth at 10 uM incubated for 48 hrs by sulforhodamine B assay relative to control; method in brief: as §2
T47D = test: Growth inhibition of human T47D cells assessed as cell growth at 10 uM incubated for 48 hrs by sulforhodamine B assay relative to control; method in brief: as §2
OVCAR-8 = test: Growth inhibition of human OVCAR-8 cells assessed as cell growth at 10 uM incubated for 48 hrs by sulforhodamine B assay relative to control; method in brief: as §2
SN12C = test: Growth inhibition of human SN12C cells assessed as cell growth at 10 uM incubated for 48 hrs by sulforhodamine B assay relative to control; method in brief: as §2
NCI-H322M = test: Growth inhibition of human NCI-H322M cells assessed as cell growth at 10 uM incubated for 48 hrs by sulforhodamine B assay relative to control; method in brief: as §3
RXF 393 = test: Growth inhibition of human RXF 393 cells assessed as cell growth at 10 uM incubated for 48 hrs by sulforhodamine B assay relative to control; method in brief: as §2
A549 = test: Growth inhibition of human A549/ATCC cells assessed as cell growth at 10 uM incubated for 48 hrs by sulforhodamine B assay relative to control; method in brief: as §1

SMILES: CC1(C)CCc2cc(-c3ccn(S(=O)(=O)c4ccc(C(F)(F)F)cc4)n3)ccc2O1
- growth at 10 µM (COLO 205): 108%
- growth at 10 µM (U-251): 89.1%
- growth at 10 µM (UACC-62): 83.5%
- growth at 10 µM (KM12): 98%
- growth at 10 µM (M14): 92.5%
- growth at 10 µM (HCT-116): 80.6%
- growth at 10 µM (SF-295): 87.3%
- growth at 10 µM (IGROV-1): 89.3%
- growth at 10 µM (CCRF-CEM): 82.8%
- growth at 10 µM (HCC 2998): 94.4%
- growth at 10 µM (MDA-MB-468): 64.2%
- growth at 10 µM (UACC-257): 86.8%
- growth at 10 µM (ACHN): 101%
- growth at 10 µM (OVCAR-4): 71.3%
- growth at 10 µM (SK-MEL-28): 99.6%
- growth at 10 µM (OVCAR-3): 104%
- growth at 10 µM (SK-MEL-5): 90.7%
- growth at 10 µM (SF-539): 94.6%
- growth at 10 µM (OVCAR-5): 95.7%
- growth at 10 µM (LOX IMVI): 98.6%
- growth at 10 µM (Malme-3M): 97.3%
- growth at 10 µM (SNB-19): 113%
- growth at 10 µM (DU-145): 103%
- growth at 10 µM (HOP-92): 71.8%
- growth at 10 µM (NCI-H460): 92%
- growth at 10 µM (MCF7): 84.9%
- growth at 10 µM (NCI-H23): 83.1%
- growth at 10 µM (HOP-62): 119%
- growth at 10 µM (RPMI-8226): 76.6%
- growth at 10 µM (T47D): 63.9%
- growth at 10 µM (OVCAR-8): 90.9%
- growth at 10 µM (SN12C): 97.3%
- growth at 10 µM (NCI-H322M): 105%
- growth at 10 µM (RXF 393): 84.2%
- growth at 10 µM (A549): 79.8%

SMILES: CC1(C)CCc2cc(-c3ccn(S(=O)(=O)c4ccccc4)n3)ccc2O1
- growth at 10 µM (COLO 205): 96.1%
- growth at 10 µM (U-251): 72.3%
- growth at 10 µM (UACC-62): 73.3%
- growth at 10 µM (KM12): 71.5%
- growth at 10 µM (M14): 61%
- growth at 10 µM (HCT-116): 62.7%
- growth at 10 µM (SF-295): 81.4%
- growth at 10 µM (IGROV-1): 96.4%
- growth at 10 µM (CCRF-CEM): 65.6%
- growth at 10 µM (HCC 2998): 83.2%
- growth at 10 µM (MDA-MB-468): 54.6%
- growth at 10 µM (UACC-257): 82.7%
- growth at 10 µM (ACHN): 90.1%
- growth at 10 µM (OVCAR-4): 64.2%
- growth at 10 µM (SK-MEL-28): 97.2%
- growth at 10 µM (OVCAR-3): 81.4%
- growth at 10 µM (SK-MEL-5): 75.7%
- growth at 10 µM (SF-539): 92.8%
- growth at 10 µM (OVCAR-5): 89.7%
- growth at 10 µM (LOX IMVI): 85.2%
- growth at 10 µM (Malme-3M): 99.3%
- growth at 10 µM (SNB-19): 94.1%
- growth at 10 µM (DU-145): 85.6%
- growth at 10 µM (HOP-92): 60%
- growth at 10 µM (NCI-H460): 72.8%
- growth at 10 µM (MCF7): 76.1%
- growth at 10 µM (NCI-H23): 75.5%
- growth at 10 µM (HOP-62): 108%
- growth at 10 µM (RPMI-8226): 59.5%
- growth at 10 µM (T47D): 50.5%
- growth at 10 µM (OVCAR-8): 84.3%
- growth at 10 µM (SN12C): 98.8%
- growth at 10 µM (NCI-H322M): 91.7%
- growth at 10 µM (RXF 393): 81.7%
- growth at 10 µM (A549): 77.6%
